Data on four compounds can be found in ChEMBL document CHEMBL3804778, “Astemizole Derivatives as Fluorescent Probes for hERG Potassium Channel Imaging” (ACS Med Chem Lett, 2016).

The test system of data set [1] is HEK293. Put plainly: Cytotoxicity against human ERG transfected HEK293 cells after 24 hrs by MTT assay. It counts as cell-based. Conditions: HEK293, 24 h. A digest of the protocol:
(§1)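 MTT viability assay in hERG-transfected HEK293 cells and in HT-29 cells exposed to probe. Half-maximal inhibitory concentration was derived for each cell line and reported as mean ± deviation.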
For orientation: Tetrazolium dyes change colour on reduction, which living cells bring about.

The subject of data set [2] is HT-29. Put plainly: Cytotoxicity against human HT-29 cells after 24 hrs by MTT assay. It counts as cell-based. The conditions noted are these: HT-29, 24 h. The gist of the method:
as §1

In data set [3] the target is T1, Voltage-gated inwardly rectifying potassium channel KCNH2 (Homo sapiens, UniProt Q12809). In words: Displacement of [3H] dofetilide from human ERG channel expressed in HEK293 cell membranes incubated for 2 hrs by scintillation counting analysis. On the technique in general: In a radioligand displacement assay an active substance lowers the binding of a labelled ligand.

The target of data set [4] is T1, Voltage-gated inwardly rectifying potassium channel KCNH2. In words: Binding affinity to human ERG channel expressed in HEK293 cells assessed as fluorescence signal at 0.5 uM incubated for 10 mins by fluorescence microscopic imaging analysis. It counts as cell-based. The conditions noted are these: hek293, 10 min. A digest of the protocol:
(§2)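 Live-cell fluorescence microscopy of hERG-transfected HEK293 cells or HT-29 colorectal cancer cells incubated with probe at 0.5 μM. Images were taken in bright field and in the GFP channel. Probe photophysics were characterised at 10 μM in PBS, pH 7.4.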

The target is the same in data set [5]. In words: Binding affinity to human ERG channel expressed in HEK293 cells assessed as fluorescence signal at 0.5 uM incubated for 10 mins by fluorescence microscopic imaging analysis in presence of astemizole. It counts as cell-based. The conditions noted are these: hek293, 10 min. The gist of the method:
(§3)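 Competition imaging in hERG-transfected HEK293 or HT-29 cells. Cells were co-incubated with 100 μM astemizole and 0.5 μM probe, then imaged by fluorescence microscopy in bright field and the GFP channel. Cell autofluorescence, with and without astemizole, was checked separately.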

The target is the same in data set [6]. In words: Binding affinity to ERG channel in human HT-29 cells assessed as fluorescence signal at 0.5 uM incubated for 10 mins by fluorescence microscopic imaging analysis. It counts as cell-based. Conditions: ht-29, 10 min; call rule not given here. The gist of the method: as §2
The target is the same in data set [7]. In words: Binding affinity to ERG channel in human HT-29 cells assessed as fluorescence signal at 0.5 uM incubated for 10 mins by fluorescence microscopic imaging analysis in presence of astemizole. The conditions noted are these: ht-29, 10 min. It counts as cell-based. The gist of the method: as §3

T1 sequence (Q12809 whole entry): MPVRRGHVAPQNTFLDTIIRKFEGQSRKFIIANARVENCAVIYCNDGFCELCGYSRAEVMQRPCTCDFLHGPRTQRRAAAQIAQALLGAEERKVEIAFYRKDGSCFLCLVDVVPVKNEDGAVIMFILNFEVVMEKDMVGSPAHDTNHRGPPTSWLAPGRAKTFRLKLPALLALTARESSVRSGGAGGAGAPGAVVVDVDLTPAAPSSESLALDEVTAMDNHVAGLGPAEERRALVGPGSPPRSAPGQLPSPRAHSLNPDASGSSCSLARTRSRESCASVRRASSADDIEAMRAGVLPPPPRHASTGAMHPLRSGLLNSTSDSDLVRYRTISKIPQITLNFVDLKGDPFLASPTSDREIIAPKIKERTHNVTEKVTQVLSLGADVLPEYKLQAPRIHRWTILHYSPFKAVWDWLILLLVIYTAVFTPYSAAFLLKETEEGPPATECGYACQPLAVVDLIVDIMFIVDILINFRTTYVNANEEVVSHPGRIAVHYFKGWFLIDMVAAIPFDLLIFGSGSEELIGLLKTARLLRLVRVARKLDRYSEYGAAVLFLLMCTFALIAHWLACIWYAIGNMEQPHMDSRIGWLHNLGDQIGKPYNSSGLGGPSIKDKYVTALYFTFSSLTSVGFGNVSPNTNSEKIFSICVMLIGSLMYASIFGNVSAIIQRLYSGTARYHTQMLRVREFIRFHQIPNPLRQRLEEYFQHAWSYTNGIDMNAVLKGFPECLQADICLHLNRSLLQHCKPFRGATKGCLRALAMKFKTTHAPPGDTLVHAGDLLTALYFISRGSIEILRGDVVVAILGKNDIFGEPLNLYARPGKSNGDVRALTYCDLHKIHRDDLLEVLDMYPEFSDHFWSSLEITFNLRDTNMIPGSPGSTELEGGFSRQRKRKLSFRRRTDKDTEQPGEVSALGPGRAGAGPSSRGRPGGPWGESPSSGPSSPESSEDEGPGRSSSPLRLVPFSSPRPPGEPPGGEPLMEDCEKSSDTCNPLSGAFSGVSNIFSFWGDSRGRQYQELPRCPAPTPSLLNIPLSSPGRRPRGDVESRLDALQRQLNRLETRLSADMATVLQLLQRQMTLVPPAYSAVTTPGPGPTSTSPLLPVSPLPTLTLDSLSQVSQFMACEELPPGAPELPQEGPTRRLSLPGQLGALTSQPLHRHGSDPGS

Turning to `CCN(CC)c1ccc2cc(C(=O)NCCCCN3CCC(Nc4nc5ccccc5n4Cc4ccc(F)cc4)CC3)c(=O)oc2c1`, the half-maximal inhibitory concentration (IC50) (as a rule, the concentration needed to halve the response being measured) amounted to 4.7 µM in data set [1] and 9.9 µM in data set [2].

As for `COc1ccc(CCN2CCC(Nc3nc4ccccc4n3Cc3ccc(F)cc3)CC2)cc1` [ASTEMIZOLE], the IC50 in data set [1] was 5.1 µM; in data set [2] it was 15.4 µM.

As to `CC(=O)Nc1ccc2c3c(cccc13)C(=O)N(CCCCN1CCC(Nc3nc4ccccc4n3Cc3ccc(F)cc3)CC1)C2=O`, the IC50 in data set [1] amounted to 7.2 µM; in data set [2], 18.6 µM.

Turning to `O=[N+]([O-])c1ccc(NCCCCN2CCC(Nc3nc4ccccc4n3Cc3ccc(F)cc3)CC2)c2nonc12`, the figures for the IC50 in data set [3], in data set [1] and in data set [2] were 0.025 µM, 12.5 µM and 36.1 µM, respectively. In data set [3], the affinity, expressed as Ki, was 0.012 µM. Moreover, the Activity result is given as “Active” in data set [4], “Not Active” in data set [5], “Active” in data set [6] and “Not Active” in data set [7].
